Screens deposited in PubChem by several laboratories.
Sampled rows, rich in hits. Any-hit rate of the full collection: about 4.1%.
KCNK3 inh: human KCNK3 channel inhibitors, primary screen, CHO cells, FluxOR thallium flux, B-score | AID 602410, 2012 | Potassium channel subfamily K member 3 (Homo sapiens), O14649 | B-score at 10 µM | FluxOR fluorescence; hits give low values | hit rate 0.84% among 340,000;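 active means B-score under library mean minus 4 SD, starting fluorescence ratio at most library mean plus 5 SD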;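 further: more negative B-score means stronger inhibition of thallium flux through KCNK3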
Target sequence (O14649 whole entry, looked up): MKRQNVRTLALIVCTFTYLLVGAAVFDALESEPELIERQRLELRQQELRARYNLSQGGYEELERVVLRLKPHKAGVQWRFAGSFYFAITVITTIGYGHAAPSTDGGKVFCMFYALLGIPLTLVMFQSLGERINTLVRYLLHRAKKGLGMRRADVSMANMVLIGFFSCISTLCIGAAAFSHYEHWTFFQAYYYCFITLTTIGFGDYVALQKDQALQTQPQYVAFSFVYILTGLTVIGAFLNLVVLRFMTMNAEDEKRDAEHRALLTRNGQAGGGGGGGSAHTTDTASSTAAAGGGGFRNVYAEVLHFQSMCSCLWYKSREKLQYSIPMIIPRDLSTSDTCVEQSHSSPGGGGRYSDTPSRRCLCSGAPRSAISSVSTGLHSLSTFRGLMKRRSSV
KCNQ1 inh: inhibitors of human KCNQ1 channel, primary screen, cell-based, thallium flux, high-throughput | CHO-K1 KCNQ1, FluxOR thallium flux fluorescence; hits give high values | Potassium voltage-gated channel subfamily KQT member 1 (Homo sapiens), P51787 | B-score at 10 µM | hit rate 1.3% among 310,000;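 active means compounds whose thallium flux B-score, printed positive for inhibition, exceeds three library SD while starting fluorescence stays within three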;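 further: channel opened by potassium depolarization with thallium stimulus after 20 min compound exposure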
hERG protect: hERG rescue from dofetilide block, primary screen, cell-based, CHO-hERG, FluxOR thallium flux, dofetilide IC70; dofetilide IC70 present; activation (rescue from dofetilide block), less the hit threshold, % at 10 µM; AID 1511, 2009; hit rate 0.51% among 310,000;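 active means activation above the mean of controls blocked by dofetilide plus 5 SD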;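 further: thallium influx through hERG after potassium depolarization seen as dye fluorescence rise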
KCNQ1 act: potentiators or activators of KCNQ1 channel, primary screen, cell-based, thallium flux, high-throughput. hit rate 0.35% among 310,000. AID 2648, 2010. B-score at 10 µM. Potassium voltage-gated channel subfamily KQT member 1 (Homo sapiens), P51787. CHO-K1 KCNQ1, thallium flux FluxOR fluorescence; hits give high values;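 active means fluorescence ratio B-score, a plate-corrected score, at least three library SD, with initial intensity B-score within 5 SD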
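Doses: Single concentration per compound, DMSO matched to controls | Test system: KCNQ1-transfected CHO-K1 cells | Timing: 90 min dye loading and 20 min compound exposure, both at room temperature | Measured by: Kinetic FluxOR thallium fluorescence, 10-s 1-Hz baseline, 110-s post-stimulus read | Medium: Assay buffer with matched DMSO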
KCNK9 inh: KCNK9 potassium channel inhibitors, primary screen, HEK293 cells, thallium flux; Potassium channel subfamily K member 9 (Homo sapiens), Q9NPC2; FluxOR thallium flux fluorescence; hits give low values; B-score at 10 µM; hit rate 1.2% among 310,000;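 active means ratio B-score over 3 SD below the library mean, with starting fluorescence within 5 SD of its mean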;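 further: negative B-score means less thallium flux so channel inhibition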
KCC2 mod: KCC2 cotransporter modulators, thallium flux, primary screen, cell-based, HEK293 KCC2, FluoZin-2 fluorescence, MLSMR. KCC2 cells, thallium flux FluoZin-2 fluorescence. B-score of Tl+ flux slope (higher = more flux/activation; lower = inhibition) at 10 µM. hit rate 2.2% among 190,000. Solute carrier family 12 member 5 (Homo sapiens), Q9H2X9;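 active means thallium flux slope and its plate-corrected score both differing from the plate sample mean at a set confidence after two filtering rounds, in either direction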;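 further: slope of fluorescence scaled to starting intensity during 10 to 20 s after thallium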
KCNK9 inh conf: KCNK9 potassium channel inhibitors, confirmation, HEK293 cells, thallium flux, duplicate; inhibition, % at 10 µM; hit rate 43% among 4,900; AID 492992, 2010; FluxOR thallium flux fluorescence; shares compounds with KCNK9 inh;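 active means thallium signal inhibited by more than 5 SD of the compound-free buffer control wells, on both duplicate plates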;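 further: 0% = assay buffer control wells without compound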
Kir2-1 spec: mouse Kir2.1 channel inhibition, confirmation, selectivity assay for KCNK9 modulator project, cell-based, HEK293, thallium flux; Kir2.1 cells, FluxOR thallium flux fluorescence; shares compounds with KCNK9 inh; hit rate 4% among 4,900; inhibition, % at 10 µM;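 active means thallium signal drop more than 5 SD beyond the mean of the no-compound control wells, seen in both duplicate plates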;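 further: signal is fluorescence rise after thallium addition divided by baseline fluorescence; plate controls were assay buffer only for no effect and full block by chlorpromazine control for full effect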
KCNK9 uninduced: thallium flux in non-induced HEK293 cells, confirmation, counter-screen for KCNK9 inhibitor project, cell-based, second counter screen, non-induced KCNK9-HEK293; shares compounds with KCNK9 inh; FluxOR thallium flux; inhibition, % at 10 µM; hit rate 40% among 4,900; AID 492997, 2010;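 active means thallium signal drop beyond 5 SD of the untreated control mean, on both duplicate plates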;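 further: plate controls were buffer only IC0 wells for no effect and SID17386958 at its maximal inhibitory level for full effect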
* = called active by the depositor; i = inactive; / = no result shown.

SMILES	KCNK3 inh	KCNQ1 inh	hERG protect	KCNQ1 act	KCNK9 inh	KCC2 mod	KCNK9 inh conf	Kir2-1 spec	KCNK9 uninduced
Cc1ccc(Cl)cc1N1CCN(CC(O)COCc2ccco2)CC1 (stereo not drawn)	i	i	-11	i	i	-0.12	i	i	i
CCN(Cc1ccccc1)C(c1ccncc1)c1nnnn1C(C)(C)C (stereo not drawn)	i	i	0	i	i	0.097	/	/	/
CC1(c2nnc(-c3cccc(Cl)c3)o2)CC(c2c(Cl)cccc2Cl)=NO1 (stereo not drawn)	i	i	-24	i	-10*	/	58%*	i	29%*
CC1(C(=O)N2CCC(CC3CC(c4cccc(Br)c4)=NO3)(C(=O)NCC3CCCCC3)CC2)CC1 (stereo not drawn)	i	i	-5	i	i	/	/	/	/
O=C(NC(=S)N1CCN(C/C=C/c2ccccc2)CC1)c1cccnc1	i	i	-10	i	i	3.3	/	/	/
COc1ccc(C(=O)NCCc2ccccc2)cc1OC	i	i	-3	i	i	/	/	/	/
CCOc1ccc(NC(=O)CCC(=O)c2ccc(F)cc2)cc1	i	i	0	i	i	/	/	/	/
Cc1cc(C)n(-c2nc(NCCC(C)C)c3c4c(sc3n2)COC(C)(C)C4)n1	i	i	-13	i	-12*	-1.8	58%*	i	32%*
O=C(O)CNC(=O)c1ccc(NC(=O)/C(=C/c2ccccc2)NC(=O)c2ccco2)cc1	i	i	-4	i	i	/	/	/	/
CCN1C(=O)/C(=C\c2nc3ccccc3c(=O)n2CC)c2ccccc21	i	i	-15	i	i	-0.43	i	i	i
Cc1nc2ccccc2c(=O)n1/N=C/c1ccccn1	i	i	-6	i	i	0.45	/	/	/
Cc1ccc(C(=O)CSc2nc3ccccc3c(=O)n2-c2ccccc2)s1	i	i	-3	i	i	/	/	/	/
CC(C)(C)n1nnnc1C(c1cccnc1)N(Cc1ccccc1)Cc1ccco1 (stereo not drawn)	i	i	-8	i	i	-1.2	/	/	/
O=C(/C=C/c1ccccc1)NC(NC(=S)Nc1cc(Cl)ccc1Cl)C(Cl)(Cl)Cl (stereo not drawn)	i	11*	-11	i	i	/	i	i	i
Cc1cc(C)cc(-n2ncc3c2CCCC3NC(=O)c2cc(C)n(C)n2)c1 (stereo not drawn)	i	i	-13	i	i	/	/	/	/
COC(=O)c1sc2ccccc2c1-n1cccc1C(=O)C(=O)Nc1ccc(Cl)cc1	i	i	-12	i	i	0	/	/	/
CCOC(=O)[C@@H]1[C@H]2COc3ccc(Br)cc3[C@@H]2N2C(=O)N(c3ccc(C(F)(F)F)cc3)C(=O)[C@@]12C	i	i	-5	i	-12*	/	74%*	i	41%*
CCOc1ccc(C(=O)NCC(=O)Nc2ncccc2C)cc1OCC	i	i	-6	i	i	/	51%*	i	i
C/C(CC(=O)Nc1cccc(F)c1)=N\NC(=O)c1ccncc1	i	i	-6	i	i	/	/	/	/
CCC(=O)Nc1ccccc1Oc1ccccc1	i	i	0	i	i	/	/	/	/
COc1ccc(N(C)C(=O)C2CCN(S(=O)(=O)c3cccc4nonc34)CC2)c(OC)c1	i	i	-12	i	i	/	/	/	/
Cc1ccc(-c2nc(C3CCN(S(=O)(=O)c4ccc(C(C)(C)C)cc4)CC3)no2)cc1	i	i	-7	i	i	0.33	i	i	i
N#C/C(=C/c1ccc(-c2ccc([N+](=O)[O-])cc2)o1)c1nnc(N2CCOCC2)n1-c1ccccc1	i	/	/	/	/	/	/	/	/
O=C(CCCn1c(=S)[nH]c2ccccc2c1=O)N1CCCCC1	i	i	-16	i	i	0.29	/	/	/
Nc1c(Br)cc(Br)c2c1C(=O)c1c(cccc1S(=O)(=O)O)C2=O	i	/	/	/	/	/	/	/	/
SMILES	KCNK3 inh	KCNQ1 inh	hERG protect	KCNQ1 act	KCNK9 inh	KCC2 mod	KCNK9 inh conf	Kir2-1 spec	KCNK9 uninduced
COc1cccc(CN2CCN(c3ccc(F)cc3)C2=O)c1	i	i	-1	i	i	-2.5	/	/	/
COCCn1c(-c2ccc(OC)cc2)cnc1N	i	i	-7	i	i	0.043	/	/	/
CCOC(=O)C1CCN(Cc2cc(=O)oc3c(C)c(C)ccc23)CC1	i	i	-7	i	i	/	i	i	i
S=C(NCCc1ccccc1)N1CCN(Cc2ccc(Cl)c(Cl)c2)CC1	i	i	-5	i	i	0.1	i	i	25%*
CON(C)C(=O)/C=C/c1ccc([B-](F)(F)F)cc1	i	/	/	/	/	/	/	/	/
COc1ccc(-c2csc(Nc3ccc(S(=O)(=O)Nc4cc(C)on4)cc3)n2)cc1C	i	i	-38	i	-8.7*	-2	56%*	i	i
CCOC(=O)[C@@H]1[C@H]2COc3ccc(Br)cc3[C@@H]2N2C(=O)N(c3cccc(F)c3)C(=O)[C@@]12C	i	i	-4	i	-10*	/	64%*	i	26%*
